Results from paper PMC6376552 (Antiviral Chemistry & Chemotherapy, 2019).
Read-outs that look alike come from different tables or passages of the source.

What was measured:
Type in all cases: cell-based
[1] = tested on: MT-4 cells; assay: MT-4 cytotoxicity assay; conditions: MT-4 cell line, n = 3
[2] = tested on: HIV-1 (IIIB strain); assay: MT-4 antiviral cytoprotection assay, five-day multi-cycle, wild type HIV-1; conditions: for anti-HIV activity in words / SI (selectivity index): wild type; for anti-HIV activity in words: MT-4 cells; for SI (selectivity index): CC50/EC50 ratio, MT-4
In short: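 MT-4 cells were pre-infected with a fresh 1:250 dilution of concentrated HIV-1 IIIB stock, or mock-infected for cytotoxicity. Test compound was serially diluted 1:3 in DMSO, then 200-fold into RPMI with 10% FBS and 1% P/S. Controls were no-drug and 5 µM AZT. After 5 days at 37°C, viability was read by CellTiter-Glo luminescence. EC50/CC50 were taken as 50% signal decrease from sigmoidal fits; SI = CC50/EC50.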

[3] = MT-4 cytotoxicity assay; conditions: human, MT-4 cells (mock-infected), CC50, MT-4 cell line, n = 3
[4] = tested on: HIV-1 encoding RT mutation K103N; assay: MT-4 antiviral assay against HIV-1 encoding RT mutation K103N; conditions: Human immunodeficiency virus 1, MT4, read-out: EC50 K103N
[5] = tested on: HIV-1 encoding RT mutation Y181C; assay: MT-4 antiviral assay against HIV-1 encoding RT mutation Y181C; conditions: Human immunodeficiency virus 1, MT4, read-out: EC50 Y181C
[6] = Human immunodeficiency virus 1, IIIB, MT4, read-out: EC50 w.t.

| Molecule | CC50 [1] | EC50 ([2]; read-out: EC50 w.t., MT-4 cell line, HIV-1 IIIB wild type, n = 3) | anti-HIV activity in words [2] | CC50 at 5 days [3] | SI (selectivity index) [2] | EC50 [2, 6] | EC50 [4] | EC50 [5] |
| --- | --- | --- | --- | --- | --- | --- | --- | --- |
| 4-((4-amino-6–(2,6-difluoro-4-methoxybenzoyl)pyrimidin-2-yl)amino)benzonitrile [Compound 15] | 7.7 µM | 2.2 µM | micromolar range | – | – | – | – | – |
| COc1cc(F)c(C(=O)c2nc(N)cc(Nc3ccc(C#N)cc3)n2)c(F)c1 [Compound 11, 4-((6-amino-2–(2,6-difluoro-4-methoxybenzoyl)pyrimidin-4-yl)amino)benzonitrile] | – | – | micromolar range | 6.24 µM | 7.14 | 0.874 µM | – | – |
| N#Cc1ccc(Nc2cc(N)nc(C(=O)c3c(F)cc(F)cc3F)n2)cc1 [Compound 12, 4-((6-amino-2–(2,4,6-trifluorobenzoyl)pyrimidin-4-yl)amino)benzonitrile] | – | – | micromolar range | 42 µM | 24.3 | 1.73 µM | – | – |
| COc1cc(F)c(C(=O)c2cc(N)nc(Nc3ccc(C#N)cc3)n2)c(F)c1 [Compound 13, 4-((4-amino-6–(2,6-difluoro-4-methoxybenzoyl)pyrimidin-2-yl)amino)benzonitrile] | – | – | low nanomolar activities | 19.6 µM | 4900 | 0.004 µM | 0.226 µM | 0.797 µM |
| N#Cc1ccc(Nc2nc(N)cc(C(=O)c3c(F)cc(F)cc3F)n2)cc1 [Compound 14, 4-((4-amino-6–(2,4,6-trifluorobenzoyl)pyrimidin-2-yl)amino)benzonitrile] | – | – | low nanomolar activities | 24.3 µM | 935 | 0.026 µM | 1.7 µM | 3.9 µM |
| N#Cc1ccc(Nc2cc(C(=O)c3c(F)cc(F)cc3F)nc(N)n2)cc1 [Compound 16, 4-((2-amino-6–(2,4,6-trifluorobenzoyl)pyrimidin-4-yl)amino)benzonitrile] | – | – | micromolar range | 0.981 µM | 0.025 | 40 µM | – | – |
| Cc1cc(C(=O)c2c(F)cc(F)cc2F)nc(Nc2ccc(C#N)cc2)n1 [Compound 18, 4-((4-methyl-6–(2,4,6-trifluorobenzoyl)pyrimidin-2-yl)amino)benzonitrile] | – | – | – | 57.1 µM | – | 0.16 µM | – | – |
| COc1cc(C(=O)c2c(F)cc(F)cc2F)nc(Nc2ccc(C#N)cc2)n1 [Compound 22, 4-((4-methoxy-6–(2,4,6-trifluorobenzoyl)pyrimidin-2-yl)amino)benzonitrile] | – | – | – | 9.16 µM | 19.4 | 0.473 µM | – | – |
| COc1cc(F)c(Oc2cc(Cl)nc(Nc3ccc(C#N)cc3)n2)c(F)c1 [Compound 27, 4-((4-chloro-6–(2,6-difluoro-4-methoxyphenoxy)pyrimidin-2-yl)amino)benzonitrile] | – | – | – | 16.1 µM | 847 | 0.019 µM | 0.413 µM | 1.64 µM |
| N#Cc1ccc(Nc2nc(Cl)cc(Oc3c(F)cc(F)cc3F)n2)cc1 [Compound 28, 4-((4-chloro-6–(2,4,6-trifluorophenoxy)pyrimidin-2-yl)amino)benzonitrile] | – | – | – | 14 µM | 264 | 0.053 µM | 0.657 µM | 2.53 µM |
| COc1cc(F)c(Nc2cc(Cl)nc(Nc3ccc(C#N)cc3)n2)c(F)c1 [Compound 29, 4-((4-chloro-6-((2,6-difluoro-4-methoxyphenyl)amino)pyrimidin-2-yl)amino)benzonitrile] | – | – | – | 16 µM | 2667 | 0.006 µM | 0.204 µM | 0.651 µM |
| N#Cc1ccc(Nc2nc(Cl)cc(Nc3c(F)cc(F)cc3F)n2)cc1 [Compound 30, 4-((4-chloro-6-((2,4,6-trifluorophenyl)amino)pyrimidin-2-yl)amino)benzonitrile] | – | – | – | 10.2 µM | 378 | 0.027 µM | 1.02 µM | 2 µM |
| COc1cc(F)c(Oc2cc(OC)nc(Nc3ccc(C#N)cc3)n2)c(F)c1 [Compound 31, 4-((4–(2,6-difluoro-4-methoxyphenoxy)-6-methoxypyrimidin-2-yl)amino)benzonitrile] | – | – | – | 15.8 µM | 832 | 0.019 µM | 0.444 µM | 4.37 µM |
| COc1cc(Oc2c(F)cc(F)cc2F)nc(Nc2ccc(C#N)cc2)n1 [Compound 32, 4-((4-methoxy-6–(2,4,6-trifluorophenoxy)pyrimidin-2-yl)amino)benzonitrile] | – | – | – | 50 µM | 926 | 0.054 µM | 0.56 µM | 7.7 µM |
| COc1cc(F)c(Nc2cc(OC)nc(Nc3ccc(C#N)cc3)n2)c(F)c1 [Compound 33, 4-((4-((2,6-difluoro-4-methoxyphenyl)amino)-6-methoxypyrimidin-2-yl)amino)benzonitrile] | – | – | – | 39 µM | 5571 | 0.007 µM | – | – |
| COc1cc(Nc2c(F)cc(F)cc2F)nc(Nc2ccc(C#N)cc2)n1 [Compound 34, 4-((4-methoxy-6-((2,4,6-trifluorophenyl)amino)pyrimidin-2-yl)amino)benzonitrile] | – | – | – | 9.99 µM | 454 | 0.022 µM | 1.21 µM | 2.02 µM |
| COc1cc(F)c(Oc2cc(N)nc(Nc3ccc(C#N)cc3)n2)c(F)c1 [Compound 35, 4-((4-amino-6–(2,6-difluoro-4-methoxyphenoxy)pyrimidin-2-yl)amino)benzonitrile] | – | – | – | 21.7 µM | 10,850 | 0.002 µM | 0.036 µM | 0.637 µM |
| N#Cc1ccc(Nc2nc(N)cc(Oc3c(F)cc(F)cc3F)n2)cc1 [Compound 36, 4-((4-amino-6–(2,4,6-trifluorophenoxy)pyrimidin-2-yl)amino)benzonitrile] | – | – | – | 19.6 µM | 293 | 0.067 µM | 0.067 µM | 6.66 µM |
| COc1cc(F)c(Nc2cc(N)nc(Nc3ccc(C#N)cc3)n2)c(F)c1 [Compound 37, 4-((4-amino-6-((2,6-difluoro-4-methoxyphenyl)amino)pyrimidin-2-yl)amino)benzonitrile] | – | – | – | 17.2 µM | 5733 | 0.003 µM | 0.062 µM | 0.437 µM |
| N#Cc1ccc(Nc2nc(N)cc(Nc3c(F)cc(F)cc3F)n2)cc1 [Compound 38, 4-((4-amino-6-((2,4,6-trifluorophenyl)amino)pyrimidin-2-yl)amino)benzonitrile] | – | – | – | 34.8 µM | 1289 | 0.027 µM | 1.65 µM | 13.7 µM |
| O=C1Nc2ccc(Cl)cc2[C@@](C#CC2CC2)(C(F)(F)F)O1 [EFV, efavirenz, reference compound] | – | – | – | 20.6 µM | – | – | 0.101 µM | 0.005 µM |
| Cc1cc(C#N)cc(C)c1Oc1nc(Nc2ccc(C#N)cc2)nc(N)c1Br [ETR, etravirine, reference compound] | – | – | – | 5.88 µM | 2940 | 0.002 µM | 0.002 µM | 0.012 µM |
